Experimental data of several laboratories.
Protocols differ between the studies behind these lines.
Organism: Plasmodium falciparum
Observed: parasite growth

SMILES	test	test system	conditions	quantity	result
O=C(Nc1c(F)cccc1C(=O)O)c1ccc(-c2ccccc2)cc1	SYBR Green	NF54	10 µM, 96 h, blood stage	inhibition	6.4%
CN1CCN(S(=O)(=O)c2ccc(-c3ccc4c(Nc5ccc6[nH]nnc6c5)ccnc4c3)cc2)CC1	–	D6	drug-resistant strain, blood stage	EC50	27 nM
CCn1cc(-c2nc(C)no2)c(=O)c2cc(F)c(N3CCC(C)CC3)cc21	–	3D7	blood stage	EC50	7.62 nM
COc1ccc(Nc2ccnc3cc(-c4ccc(S(=O)(=O)N5CCN(C)CC5)cc4)ccc23)cc1Cl	–	D6	drug-resistant strain, blood stage	EC50	12 nM
O=C(Nc1ccc(F)cc1C(=O)O)c1ccc(-c2ccccc2)cc1	–	NF54	2 µM, 48 h, gametocyte	inhibition	43.5%
CCCC1CCN(c2cc3c(cc2F)c(=O)c(C(=O)OCC)cn3CC)CC1	–	3D7	72 h, blood stage	EC50	30 nM
CN1CCN(S(=O)(=O)c2ccc(-c3ccc4c(Nc5ccnnc5)ccnc4c3)cc2)CC1	–	D6	drug-resistant strain, blood stage	EC50	2100 nM
Cc1ccc(-c2ccccc2C(=O)Nc2c(C)cccc2C(=O)O)cc1	SYBR Green	NF54	10 µM, 96 h, blood stage	inhibition	8.4%
COc1ccc(Nc2ccnc3cc(Nc4nccc(N5CCN(C)CC5)n4)ccc23)cc1Cl	–	D6	drug-resistant strain, blood stage	EC50	99 nM
O=C(Nc1cc(F)ccc1C(=O)O)c1ccc(-c2ccccc2)cc1	–	NF54	2 µM, 48 h, gametocyte	inhibition	13.8%
CCNC(=O)c1cn(CC)c2cc(N3CCC(C)CC3)c(F)cc2c1=O	–	3D7	72 h, blood stage	EC50	477 nM
C[C@@H]1CC[C@H]2[C@@H](C)C(=O)O[C@@H]3O[C@@]4(C)CC[C@@H]1[C@]32OO4	–	W2	drug-resistant strain, blood stage	IC50	15 nM
C[C@@H]1CC[C@H]2[C@@H](C)C(=O)O[C@@H]3O[C@@]4(C)CC[C@@H]1[C@]32OO4	–	D6	72 h, blood stage	IC50	4.7 ng/mL
CCn1cc(-c2ccnn2C)c(=O)c2cc(F)c(N3CCC(C)CC3)cc21	–	3D7	72 h, blood stage	EC50	> 10000 nM
CN1CCN(c2nccc(Nc3ccc4c(Nc5cnccn5)ccnc4c3)n2)CC1	–	D6	drug-resistant strain, blood stage	EC50	180 nM
CCn1cc(-c2nc(C)no2)c(=O)c2cc(F)c(N3CCC(C)(C)CC3)cc21	–	3D7	72 h, blood stage	EC50	1480 nM
c1ccc2sc(-c3ccnc(Nc4ccc(CN5CCC(N6CCCC6)CC5)cc4)n3)cc2c1	SYBR Green	3D7	1 µM, blood stage	inhibition	> 75%
